Data from ChEMBL document CHEMBL5532704, “Exploiting thiol-functionalized benzosiloxaboroles for achieving diverse substitution patterns - synthesis, characterization and biological evaluation of promising antibacterial agents” (RSC Med Chem, 2024).

Tests used:
[1] = system: Enterococcus faecium; test: Antibacterial activity against Enterococcus faecium ATCC 6057 assessed as diameter of inhibition zone by CLSI based disc-diffusion method; assay type: functional
Summary of the method: (§1)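 Strains were stored at −80 °C, then subcultured twice on tryptic soy agar for 24–48 h at 30 °C before the disc-diffusion test. The result was recorded as the inhibition-zone diameter.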

[2] = system: Enterococcus faecium; test: Antibacterial activity against Enterococcus faecium ATCC 6057 assessed as inhibition of microbial growth by broth-microdilution method; assay type: functional
Summary of the method: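 Stocks were kept at −80 °C and subcultured twice on tryptic soy agar (24–48 h, 30 °C). MIC came from CLSI broth microdilution in Mueller–Hinton II broth, using agents dissolved in DMSO. The top tested concentration was lowered to 200, 100 or 50 µg mL⁻¹ for agents that precipitated in the medium above those levels.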

[3] = system: Enterococcus faecalis; test: Antibacterial activity against Enterococcus faecalis ATCC 29212 assessed as diameter of inhibition zone by CLSI based disc-diffusion method; assay type: functional; summary of the method: as §1
[4] = system: Staphylococcus aureus; test: Antibacterial activity against methicillin-resistant Staphylococcus aureus ATCC 43300 assessed as diameter of inhibition zone by CLSI based disc-diffusion method; assay type: functional
Summary of the method: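 Disc-diffusion on standard strain subcultured twice on tryptic soy agar (24–48 h, 30 °C) after storage at −80 °C; inhibition zone diameter read; linezolid disc (0.03 mg) as reference.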

[5] = system: Bacillus subtilis; test: Antibacterial activity against Bacillus subtilis ATCC 6633 assessed as diameter of inhibition zone by CLSI based disc-diffusion method; assay type: functional; summary of the method: as §1
[6] = system: Staphylococcus aureus; test: Bactericidal activity against methicillin-resistant Staphylococcus aureus NMI 1712 K assessed as inhibition of microbial growth by CLSI based microdilution method; assay type: functional
[7] = Selectivity ratio of IC50 for cytotoxicity against human MRC5 cells assessed as inhibition of cell growth to MIC for antibacterial activity against methicillin-resistant Staphylococcus aureus ATCC 43300 assessed as inhibition of microbial growth; assay type: toxicity, cell-based
[8] = Selectivity ratio of IC50 for cytotoxicity against human MRC5 cells assessed as inhibition of cell growth to MIC for antibacterial activity against methicillin-resistant Staphylococcus aureus NMI 664 K assessed as inhibition of microbial growth by broth-microdilution method; assay type: toxicity, cell-based
[9] = Selectivity ratio of IC50 for cytotoxicity against human MRC5 cells assessed as inhibition of cell growth to MIC for antibacterial activity against methicillin-resistant Staphylococcus aureus NMI 1576 K assessed as inhibition of microbial growth by broth-microdilution method; assay type: toxicity, cell-based
[10] = Selectivity ratio of IC50 for cytotoxicity against human MRC5 cells assessed as inhibition of cell growth to MIC for antibacterial activity against methicillin-resistant Staphylococcus aureus NMI 1712 K assessed as inhibition of microbial growth by broth-microdilution method; assay type: toxicity, cell-based
[11] = Selectivity ratio of IC50 for cytotoxicity against human MRC5 cells assessed as inhibition of cell growth to MIC for antibacterial activity against methicillin-resistant Staphylococcus aureus NMI 1991 K assessed as inhibition of microbial growth by broth-microdilution method; assay type: toxicity, cell-based
[12] = Selectivity ratio of IC50 for cytotoxicity against human MRC5 cells assessed as inhibition of cell growth to MIC for antibacterial activity against methicillin-resistant Staphylococcus aureus NMI 2541 K assessed as inhibition of microbial growth by broth-microdilution method; assay type: toxicity, cell-based
[13] = system: Escherichia coli; test: Antibacterial activity against Escherichia coli ATCC 25922 assessed as inhibition of cell growth by broth-microdilution method; assay type: functional
Summary of the method: (§2)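 Strains were held at −80 °C and subcultured twice on tryptic soy agar for 24–48 h at 30 °C. MIC was read by CLSI broth microdilution in Mueller–Hinton II broth, with and without the efflux-pump inhibitor PAβN (20 µg mL⁻¹). Both sets contained 1 mM MgSO₄. A ≥4-fold MIC drop with PAβN was taken as significant.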

[14] = system: Klebsiella pneumoniae; test: Antibacterial activity against Klebsiella pneumoniae ATCC 13883 assessed as inhibition of cell growth by broth-microdilution method; assay type: functional; summary of the method: as §2
[15] = system: Proteus mirabilis; test: Antibacterial activity against Proteus mirabilis ATCC 12453 assessed as inhibition of cell growth by broth-microdilution method; assay type: functional; summary of the method: as §2
[16] = system: Enterobacter cloacae; test: Antibacterial activity against Enterobacter cloacae DSM 6234 assessed as inhibition of cell growth by broth-microdilution method; assay type: functional; summary of the method: as §2
[17] = system: Serratia marcescens; test: Antibacterial activity against Serratia marcescens ATCC 13880 assessed as inhibition of cell growth by broth-microdilution method; assay type: functional; summary of the method: as §2
[18] = system: Acinetobacter baumannii; test: Antibacterial activity against Acinetobacter baumannii ATCC 19606 assessed as inhibition of cell growth by broth-microdilution method; assay type: functional; summary of the method: as §2
[19] = system: Pseudomonas aeruginosa; test: Antibacterial activity against Pseudomonas aeruginosa ATCC […] assessed as inhibition of cell growth by broth-microdilution method; assay type: functional; summary of the method: as §2
[20] = system: Stenotrophomonas maltophilia; test: Antibacterial activity against Stenotrophomonas maltophilia ATCC 12714 assessed as inhibition of cell growth by broth-microdilution method; assay type: functional; summary of the method: as §2
[21] = system: Stenotrophomonas maltophilia; test: Antibacterial activity against Stenotrophomonas maltophilia ATCC 13637 assessed as inhibition of cell growth by broth-microdilution method; assay type: functional; summary of the method: as §2
[22] = system: Burkholderia cepacia; test: Antibacterial activity against Burkholderia cepacia ATCC 25416 assessed as inhibition of cell growth by broth-microdilution method; assay type: functional
[23] = system: Staphylococcus epidermidis; test: Antibacterial activity against Staphylococcus epidermidis ATCC 12228 assessed as diameter of inhibition zone by CLSI based disc-diffusion method; assay type: functional; summary of the method: as §1
[24] = system: Staphylococcus aureus; test: Bactericidal activity against methicillin-resistant Staphylococcus aureus NMI 2541 K assessed as inhibition of microbial growth by CLSI based microdilution method; assay type: functional

In the case of CC(=O)CCSc1c(F)cc2c(c1F)[Si](C)(C)OB2O, the “diameter of the inhibition zone (DIZ)” value [1] is reported as 21 mm, the MIC [2] is reported as 12.5 mg/L and the diameter of the inhibition zone (DIZ) [3] is reported as 19 mm. For the same compound, the “diameter of the inhibition zone (DIZ)” value [4] was 19 mm.

For C[Si]1(C)OB(O)c2cc(F)c(SCCC#N)c(F)c21, the “diameter of the inhibition zone (DIZ)” value [5] was 23 mm, the “diameter of the inhibition zone (DIZ)” value [4] was 19 mm and the MBC [6] was 12.5 mg/L. The selectivity ratio [7] was 11.2, the selectivity ratio [8] was 11.2 and the selectivity ratio [9] was 11.2. It also gave a selectivity ratio [10] of 11.2, a selectivity ratio [11] of 11.2 and a selectivity ratio [12] of 11.2.

With C[Si]1(C)OB(O)c2cc(F)c(SC3CC(=O)NC3=O)c(F)c21 (stereo not drawn) the “diameter of the inhibition zone (DIZ)” value [5] was 27 mm, the “diameter of the inhibition zone (DIZ)” value [4] was 23 mm and the MIC [13] was > 25 mg/L. For the same compound, the MIC [14] was > 25 mg/L, the MIC [15] was > 25 mg/L and the MIC [16] was > 25 mg/L. For the same compound, the MIC [17] was > 25 mg/L, the MIC [18] was > 25 mg/L and the MIC [19] was > 25 mg/L. For the same compound, the MIC [20] was > 25 mg/L, the MIC [21] was > 25 mg/L and the MIC [22] was > 25 mg/L. For the same compound, the selectivity ratio [7] was 13.4, the selectivity ratio [8] was 13.4 and the selectivity ratio [9] was 26.8. The selectivity ratio [10] was 13.4, the selectivity ratio [11] was 13.4 and the selectivity ratio [12] was 13.4.

In the case of CCOP(=O)(OCC)Sc1c(F)cc2c(c1F)[Si](C)(C)OB2O, the “diameter of the inhibition zone (DIZ)” value [5] is reported as 24 mm, the “diameter of the inhibition zone (DIZ)” value [1] is reported as 11 mm and the “diameter of the inhibition zone (DIZ)” value [3] is reported as 11 mm. The “diameter of the inhibition zone (DIZ)” value [23] was 20 mm, the “diameter of the inhibition zone (DIZ)” value [4] was 27 mm and the MBC [24] was > 12.5 mg/L. The selectivity ratio [7] was > 32, the selectivity ratio [8] was > 32 and the selectivity ratio [9] was > 32. For the same compound, the selectivity ratio [10] was > 32, the selectivity ratio [11] was > 32 and the selectivity ratio [12] was > 32.
